ChEMBL document CHEMBL4706565, “Anti-glioma effects of 2-aminothiophene-3-carboxamide derivatives, ANO1 channel blockers” (Eur J Med Chem, 2020)
Active and inactive are the calls of the source. The rule behind the calls is not given here.

Key:
[1] = system: U-251; experiment: Inhibition of colony formation in human U251 cells incubated for 14 days by crystal violet dye based assay; format: functional, cell-based; conditions: dose 1-10 µM, time 14.0 day
In short: (§1)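 U251 cells, 1.0×10^3 per well, treated with compound (1, 3 or 10 μM) for 2 weeks at 37 °C, 5% CO2. Colonies stained 24 h with crystal violet in methanol/formaldehyde/PBS, washed, extracted with 10% acetic acid and read at A570 nm. Compared against DMSO control.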

[2] = system: U-251; experiment: Upregulation of E-cadherin protein expression in human U251 cells incubated for 18 hrs by Western blot analysis; format: functional, cell-based; conditions: dose 1-10 µM
In short: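 U251 cells (5×10^5) treated with compounds for 18 h, lysed in NP40 buffer with protease inhibitors. 25 μg lysate run on SDS-PAGE and blotted for E-cadherin, β-actin as loading control. Primary antibodies at 1:1000 (actin 1:10000). Bands quantified by densitometry; one-way ANOVA.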

[3] = system: U-251; experiment: Antiproliferative activity against human U251 cells overexpressing ANO1 assessed as reduction in cell viability measured after 72 hrs by Celltiter-glo assay; format: functional
In short: (§2)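 5.0×10^3 cells/well seeded, overnight, then compounds added as 1:4 serial dilutions in DMSO; viability read after 72 h with CellTiter-Glo luminescence. GI50 from fitted dose-response curves; triplicate wells, SD from three independent experiments. DMEM for U251 and U138, MEM for U87MG, both with 10% FBS and pen/strep, 37 °C, 5% CO2.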

[4] = system: U-87 MG; experiment: Antiproliferative activity against human U87MG cells overexpressing ANO1 assessed as reduction in cell viability measured after 72 hrs by Celltiter-glo assay; format: functional, U-87MG ATCC; in short: as §2
[5] = system: U-251; experiment: Inhibition of colony formation in human U251 cells at 3 uM incubated for 14 days by crystal violet dye based assay; format: functional, cell-based; conditions: time 14.0 day; in short: as §1
[6] = system: U-251; experiment: Inhibition of cell migration in human U251 cells incubated for 18 hrs by wound healing assay; format: functional, cell-based; conditions: dose 1-10 µM
In short: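 U251 monolayer, 2.0×10^5 cells/well, plated overnight, then scratched and washed with PBS. Incubated 18 h in complete medium with compound (1, 5 or 10 μM). Wound area imaged before and after incubation; migration ratio taken from migrated area. One-way ANOVA.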

[7] = target: T1, Anoctamin-1 (Mus musculus) (UniProt Q8BHY3); experiment: Inhibition of GFP-fused mouse ANO1 channel expressed in HEK293A cells assessed as inhibition of current amplitude at 10 uM at membrane potential of +80 mV by patch clamp electrophysiology assay; format: cell-based; conditions: HEK293-A
T1 sequence (whole entry): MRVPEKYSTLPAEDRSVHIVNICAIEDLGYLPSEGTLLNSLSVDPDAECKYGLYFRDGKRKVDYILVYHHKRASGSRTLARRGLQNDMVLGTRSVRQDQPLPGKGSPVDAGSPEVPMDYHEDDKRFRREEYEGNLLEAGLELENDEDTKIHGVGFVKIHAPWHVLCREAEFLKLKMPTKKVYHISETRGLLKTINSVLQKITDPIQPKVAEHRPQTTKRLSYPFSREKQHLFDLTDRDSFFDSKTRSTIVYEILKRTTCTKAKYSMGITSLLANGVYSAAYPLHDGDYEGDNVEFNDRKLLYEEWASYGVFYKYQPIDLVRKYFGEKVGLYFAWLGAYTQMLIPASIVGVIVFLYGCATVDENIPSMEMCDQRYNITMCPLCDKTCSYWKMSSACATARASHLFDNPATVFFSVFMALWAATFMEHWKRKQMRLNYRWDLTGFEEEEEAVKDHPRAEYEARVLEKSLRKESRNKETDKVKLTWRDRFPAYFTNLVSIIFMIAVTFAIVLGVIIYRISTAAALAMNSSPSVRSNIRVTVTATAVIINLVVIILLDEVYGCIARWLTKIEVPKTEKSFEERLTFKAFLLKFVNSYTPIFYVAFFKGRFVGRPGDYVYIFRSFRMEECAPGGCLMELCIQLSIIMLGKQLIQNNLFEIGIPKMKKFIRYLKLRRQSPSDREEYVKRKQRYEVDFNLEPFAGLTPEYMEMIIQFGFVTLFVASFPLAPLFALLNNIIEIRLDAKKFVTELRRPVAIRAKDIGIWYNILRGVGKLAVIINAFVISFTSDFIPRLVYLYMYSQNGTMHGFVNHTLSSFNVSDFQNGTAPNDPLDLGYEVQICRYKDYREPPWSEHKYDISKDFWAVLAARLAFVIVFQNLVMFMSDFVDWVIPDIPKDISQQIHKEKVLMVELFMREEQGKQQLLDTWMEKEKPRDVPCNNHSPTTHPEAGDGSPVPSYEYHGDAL
In short: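 Whole-cell recording at room temperature in HEK293A cells transfected with GFP-mANO1, GFP-mANO2 or GFP-mTTYH1. 1 s ramps from +80 to -80 mV, holding potential -10 mV. For ANO1/ANO2: pipette CsCl 146 mM with Ca-EGTA-NMDG, pH 7.3; bath NaCl-based, pH 7.3. For TTYH1: Tris-aspartate pipette (pH 7.2) and Tris-HCl bath (pH 7.4), with […] and BaCl2 added to block K+ channels, and hypotonic (220 mOsm/kg) bath. Washout recordings assessed reversibility.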

Row | GI50 [3] [µM] | GI50 [4] [µM] | inhibition [7] [%] | SMILES | inhibition [1] | Activity [2] | inhibition [5] | inhibition [6]
1 | 12.6 | 31.5 | 50.6 | CC(C)(C)C(=O)Nc1sc2c(c1C(N)=O)CCC(C(C)(C)C)C2 (centres undefined) | Dose-dependent effect | Dose-dependent effect | Active | Dose-dependent effect
2 | 12 | 23.8 | 57.6 | NC(=O)c1c(NC(=S)NC(=O)c2ccc(Cl)cc2)sc2c1CCC2 | Dose-dependent effect | Dose-dependent effect | Active | Dose-dependent effect
